Bioassay records as filed in PubChem BioAssay.
Granule exo inh – lytic granule exocytosis inhibition; 0.66% of 360,000 active; AID 651702; TALL-104 LAMP-1 surface exposure, flow cytometry; cells stimulated with thapsigargin and PMA; inhibition, % at 10 µM;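 active means inhibition above about 55%, limit read from the data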
NTR1 ag – activates human neurotensin receptor 1 | P30989 | NTR1-U2OS beta-arrestin-GFP spot imaging, agonist mode | activation, % at 20 µM | 0.17% of 330,000 active | AID 493036;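 active means activation at or above 40% of the spot to cytoplasm intensity ratio, with at least 20 cells analyzed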;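 further: 0% = DMSO without peptide and 100% = 100 nM NTR1 peptide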
Target sequence (P30989 whole entry, looked up): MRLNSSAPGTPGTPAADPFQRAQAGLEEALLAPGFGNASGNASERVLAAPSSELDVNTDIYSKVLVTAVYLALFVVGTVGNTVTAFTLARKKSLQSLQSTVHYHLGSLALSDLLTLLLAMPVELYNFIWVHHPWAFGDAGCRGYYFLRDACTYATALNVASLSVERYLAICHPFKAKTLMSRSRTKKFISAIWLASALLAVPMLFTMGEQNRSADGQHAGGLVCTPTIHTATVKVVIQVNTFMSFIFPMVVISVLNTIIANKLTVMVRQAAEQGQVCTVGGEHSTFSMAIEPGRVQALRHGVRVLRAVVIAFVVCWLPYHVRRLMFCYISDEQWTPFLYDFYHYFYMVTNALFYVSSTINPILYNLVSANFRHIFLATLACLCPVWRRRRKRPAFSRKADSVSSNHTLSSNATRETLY
MC4R barr agon – human MC4R agonism via beta-arrestin | 0.98% of 360,000 active | U2OS MC4R beta-arrestin complementation, luminescence; percent of melanotan II response, DMSO zero | activation, % at 8.9 µM;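 active means activation above a per-plate cutoff, the mean activation of sample wells on that plate plus 3 SD, cut at about 8% in these data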
A1 inh – inhibitors of the anti-apoptotic protein A1, read as caspase activation; MEF A1-2A-BIM cells, Caspase-Glo 3/7 luminescence, 3 h; percent of clofoctol response, vehicle zero; 0.066% of 330,000 active; caspase activation, % (test concentration not listed);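 active means over half of replicate activation scores above 10%, or exactly half above 10 with the replicate mean above 10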
HGIII-sPLA2 inh – Blocks human group III sPLA2 activity; QFRET BODIPY PC-A2 liposome hydrolysis, fluorescence; 0.56% of 370,000 active; Q9NZ20; AID 743126; inhibition, % at 12.2 µM;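 active means inhibition above mean plus 3 SD of compounds lying within the high and low control bounds, cut at about 19% in these data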;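 further: 0% = median of test compound wells and 100% = no enzyme DMSO wells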
MC4R antag cAMP – antagonists of human melanocortin 4 receptor (MC4R); P32245; inhibition, % at 6.5 µM; MC4R-expressing cells, MTII-stimulated cAMP, LANCE TR-FRET; 0.48% of 360,000 active; AID 540295;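 active means inhibition above its plate's cutoff, the mean of tested wells on that plate plus 3 SD, cut at about 29% in these data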;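 further: 0% = Melanotan II alone and 100% = Melanotan II plus saturating MCL0020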
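Material: U2OS-MC4R stable cell line | Reagent: Melanotan II challenge after compound preincubation | Doses: One concentration, 6.5 µM nominal | Incubation: 30-min compound preincubation, 1-h Melanotan II challenge, 1-h detection, room temperature | Signal: TR-FRET cAMP assay | Replicates: One well per compound, no replicates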
hGIII sPLA2 conf – human GIII-sPLA2 inhibition, confirmation | shares compounds with HGIII-sPLA2 inh | recombinant hGIII-sPLA2, BODIPY PC-A2 QFRET fluorescence | inhibition, % at 12.2 µM | 34% of 2,000 active | AID 743280;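 active means mean inhibition across triplicates above the hit cutoff set in the earlier primary screen, cut at about 19% in these data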;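 further: 0% = enzyme with DMSO and 100% = DMSO wells lacking enzyme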
BODIPY interf – counter-screen for HGIII-sPLA2 inhibitors: 535nm fluorescence interference. shares compounds with HGIII-sPLA2 inh. BODIPY FL product fluorescence interference, QFRET. AID 743282. inhibition, % at 12.2 µM. 8.5% of 2,000 active;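 active means average inhibition above the solvent-only control mean plus 3 SD, cut at about 6% in these data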;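 further: 0% = DMSO with substrate plus product and 100% = DMSO with substrate alone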
BODIPY interf DR – 535nm optical interference dose response, HGIII-sPLA2 counter-screen; shares compounds with HGIII-sPLA2 inh; BODIPY FL product fluorescence interference, cell-free; IC50, µM; 240 tested, under 10 active;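 active means IC50 at or below 10 µM; inactive means IC50 above 10 µM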
* = called active by the depositor; / = no result given; ! = repeats disagree. An excerpt weighted towards active compounds, which were near 2.5% of everything screened.

SMILES	Granule exo inh	NTR1 ag	MC4R barr agon	A1 inh	HGIII-sPLA2 inh	MC4R antag cAMP	hGIII sPLA2 conf	BODIPY interf	others
C/C(=N\NC(=S)NC(C)C)c1cccc([N+](=O)[O-])c1	6.3	1.7	-1.5	-0.4	19.7*	-7.1	22.2*	-4.8
CN(Cc1ccccc1)C(=O)c1csc([C@@H]2O[C@H](CO)[C@@H](O)[C@H]2O)n1	-6.6	/	-1.2	/	19.6*	-5.5	-5.9	-3.6
CC1CC(C)CN(CCCNC(=O)c2cc3c(s2)-c2ccccc2OC3)C1 (stereo unspecified)	14.8	1.7	-1.6	1.1	-6.8	5.7	/	/
CCOC(=O)CC[C@@H]1CC[C@]2(CCCN(C(=O)C3CCCCC3)C2)O1	/	/	/	/	12.4	/	/	/
C[C@H](O)[C@@H]1C(=O)N2CCc3c([nH]c4c(-c5ccc6c(c5)OCO6)cccc34)[C@@H]2C[C@@H]1N(C)C(=O)NC1CCCCC1	/	/	/	/	-42.8	/	/	/
COc1cccc(N=NC2C(=O)N(C(N)=S)N=C2C)c1 (stereo unspecified)	4.5	1.0	-1.7	-7.1	23.1*	-16.6	13.5	-1.7
CCC(CC)COC(=O)C1=C(C)NC(=O)NC1c1ccc(N(C)C)cc1 (stereo unspecified)	-3.5	0.9	3.8	-0.1	23.5*	2.2	23.0*	-6.5
Nc1ccc2nc(-c3ccc(N)c(Cl)c3)[nH]c2c1	-0.6	0.9	1.4	-5.6	20.7*	1.2	9.2	-0.1
Cc1nn(-c2ccc(F)cc2)c(C)c1CN1CCN(CCc2ccccc2)C(CCO)C1 (stereo unspecified)	2.9	3.7	0.4	0.5	1.6	-3.0	/	/
O=C(NNc1nc(-c2ccc(Br)cc2)cs1)c1ccco1	2.0	0.9	-2.9	0.2	46.4*	0.9	45.0*	12.4*
O=C(/C=C/c1cccs1)NNC(=O)c1ccccc1	-0.3	1.0	-2.3	-0.1	19.8*	12.4	-1.0	-4.8
COc1ccc(CCN(Cc2cccs2)S(=O)(=O)c2ccccc2)cc1OC	/	/	/	/	-9.2	/	/	/
Cc1ccc(C)c(NC(=O)CSc2ncnc3nc[nH]c23)c1	1.5	-0.1	-1.1	0.1	-21.7	8.1	/	/
COc1ccc(CN2C3CCCC2CC(NC(=O)/C=C/c2ccccc2)C3)cc1 (stereo unspecified)	35.8	0.3	-3.9	1.4	-4.1	3.8	/	/
CC(C)CNC(=O)/C=C/c1cccs1	5.4	0.1	0.5	0.0	21.6*	12.9	-0.2	-1.8
Cc1cc(C)c2c(c1)/C(=N/Nc1ccc(S(N)(=O)=O)cc1[N+](=O)[O-])CCC2	-0.6	13.2	0.1	0.4	19.6*	-0.5	8.7	7.5*
O=C(Nc1ccc(Cl)c(Cl)c1)C1CCN(c2ncccn2)CC1	/	/	/	/	1.6	/	/	/
Cc1cc(C)n(CC(O)COc2ccccc2[N+](=O)[O-])n1 (stereo unspecified)	-6.4	-1.0	0.5	0.1	21.7*	-0.4	-5.5	-7.1
CN(N=Nc1cccc([N+](=O)[O-])c1)c1ccccc1	3.5	8.3	-1.4	-4.8	7.3	-12.3	/	/
CC(C)CC(N)c1csc(NC(=O)Nc2ccccc2C(C)C)n1 (stereo unspecified)	19.7	/	1.2	/	22.5*	0.6	3.4	-21.1
COc1ccc(C(=O)N/N=C(\C)CC(=O)Nc2ccccn2)cc1OC	-25.0	0.5	0.1	-0.1	0.3	9.6	/	/
CCn1c(-c2cccn(Cc3ccc(Cl)cc3Cl)c2=O)n[nH]c1=S	0.5	3.0	-1.4	-0.7	21.2*	-4.6	32.7*	-2.0	BODIPY interf DR=>122
Cc1cc(NS(C)(=O)=O)c(=O)n(Cc2cccc(C(F)(F)F)c2)c1	-4.2	/	1.1	/	21.3*	8.8	17.3	-6.6
N#Cc1ccc(/C=C2\CC3(OC(=O)c4cccc(F)c4)CCCN2C3)cc1 (stereo unspecified)	/	/	/	/	-4.2	/	/	/
COC(=O)C[C@H]1CC[C@H]2[C@H](COc3ccc(NC(=O)c4cccs4)cc3C(=O)N2C)O1	/	/	/	/	-1.7	/	/	/
SMILES	Granule exo inh	NTR1 ag	MC4R barr agon	A1 inh	HGIII-sPLA2 inh	MC4R antag cAMP	hGIII sPLA2 conf	BODIPY interf	others
Cc1ccc2sc(C)[n+](CCC(C)S(=O)(=O)[O-])c2c1 (stereo unspecified)	-4.0	-2.1	0.5	0.1	19.6*	-9.9	-4.4	0.2
C=CCN1C[C@H](COC(=O)c2ccc(C)c(C)c2)Oc2cccc(F)c2S1(=O)=O	/	/	/	/	-9.4	/	/	/
CC(C)OC(=O)c1c(N)sc2c1CCCC2	-1.3	0.9	2.8	0.6	19.9*	-1.1	18.0	-3.9
Cc1cc(=O)[nH]c(SCC(=O)Nc2ccc(Cl)cc2)n1	/	/	/	/	9.0	/	/	/
CC(C)Oc1cc(F)ccc1-c1cc(C(=O)NCc2cccs2)[nH]n1	1.6	/	-1.5	/	4.7	-1.5	/	/
CC/C(=N/Nc1cccc(Cl)c1)c1cnnc(SC)n1	-1.6	4.8	0.4	0.3	-3.1	-6.7	/	/
S=C(NC1CCCC1)NC1CC1	-1.2	0.3	1.0	0.1	20.7*	-9.8	2.9	-4.6
O=C(CC[C@H]1O[C@@H](n2ccc(=O)[nH]c2=O)[C@H](O)[C@@H]1O)NCC(c1ccccc1)c1ccccc1	4.0	/	/	/	1.4	/	/	/
CC(C)CC(=O)NC(=S)NNC(=O)c1ccc(NC(=O)C2CCCCC2)cc1	-1.8	0.4	-1.8	0.9	20.9*	-3.4	37.1*	-9.8	BODIPY interf DR=>122
Cc1ccc(S(=O)(=O)NC(CC(C)C)C(=O)N2CCC(C)CC2)cc1 (stereo unspecified)	-1.1	-0.4	-0.6	0.2	-5.7	7.0	/	/
Cc1ccc(F)cc1NC(=S)NCCc1ccccc1	0.0	-2.0	1.4	0.0	21.7*	2.8	20.1*	-5.3
[O-][n+]1nc2ccccc2c2ccccc21	1.9	/	-0.7	/	7.2	3.5	/	/
COc1ccc2nc(NC(C)=O)sc2c1	-1.4	-2.6	-0.5	-5.9	-0.7	-3.7	/	/
C[C@@H](NC(=O)c1nc[nH]c1C(=O)N[C@@H](Cc1ccccc1)C(=O)OCc1ccccc1)c1ccccc1	7.1	35.7	8.1	-1.5	-4.0	-1.5	/	/
CCCCn1c(C23CC4CC(CC(C4)C2)C3)n[nH]c1=S	-15.5	1.9	1.2	0.2	25.1*	5.8	43.9*	3.6	BODIPY interf DR=>122
COC(=O)C1=C(C)N(CC(C)C)C(=S)NC1c1cccc(F)c1 (stereo unspecified)	/	/	/	/	13.3	/	/	/
